Data from ChEMBL document CHEMBL1250467, “Design, synthesis, and anticonvulsant activity of new N-Mannich bases derived from spirosuccinimides and spirohydantoins” (Bioorg Med Chem, 2010).
pIC50: −log10 of the molar value. The source made the active and inactive calls. The rule behind the calls is not given here.

Experiments:
[1] = system: Mus musculus; assay: Neurotoxicity in ip dosed CF1 albino mouse assessed as dose required to cause toxicity after 0.5 hrs by rotarod test; type: organism-based; settings: in vivo
How it was run: (§1)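 Male CF-1 mice; compounds suspended in 0.5% methylcellulose/water and injected ip at 30, 100 and 300 mg/kg. MES, scPTZ (pentylenetetrazole 85 mg/kg sc at the test time) and rotarod neurotoxicity were scored at 0.5 and 4 h. Value is the lowest dose active or toxic in half or more of the animals; signs such as ataxia or tremor were recorded.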

[2] = system: Mus musculus; assay: Anticonvulsant activity in ip dosed CF1 albino mouse assessed as dose required to protect against maximal electroshock-induced seizures after 0.5 hrs; type: functional; how it was run: as §1
[3] = system: Mus musculus; assay: Anticonvulsant activity in ip dosed CF1 albino mouse assessed as dose required to protect against maximal electroshock-induced seizures after 4 hrs; type: functional; how it was run: as §1
[4] = system: Mus musculus; assay: Anticonvulsant activity in ip dosed CF1 albino mouse assessed as dose required to protect against subcutaneous pentylenetetrazole-induced seizures after 0.5 hrs; type: functional; how it was run: as §1
[5] = system: Mus musculus; assay: Anticonvulsant activity in ip dosed CF1 albino mouse assessed as dose required to protect against subcutaneous pentylenetetrazole-induced seizures after 4 hrs; type: functional; how it was run: as §1
[6] = system: Mus musculus; assay: Neurotoxicity in CF1 albino mouse at 300 mg/kg, ip after 4 hrs by rotarod test; type: toxicity, organism-based; parameters: dose 300 mg/kg, route intraperitoneal; settings: in vivo; how it was run: as §1
[7] = system: Rattus norvegicus; assay: Anticonvulsant activity in Sprague-Dawley rat assessed as protection against maximal electroshock-induced seizures at 30 mg/kg po after 0.25 hrs; type: functional
How it was run: (§2)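 Male Sprague–Dawley rats, four per group, given 30 mg/kg orally as a 0.5% methylcellulose/water suspension. MES protection scored at 0.25, 0.5, 1, 2 and 4 h after dosing, motor impairment checked in parallel; data are the number of the four rats protected.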

[8] = system: Rattus norvegicus; assay: Anticonvulsant activity in Sprague-Dawley rat assessed as protection against maximal electroshock-induced seizures at 30 mg/kg po after 0.5 hrs; type: functional; how it was run: as §2
[9] = system: Rattus norvegicus; assay: Anticonvulsant activity in Sprague-Dawley rat assessed as protection against maximal electroshock-induced seizures at 30 mg/kg po after 1 hr; type: functional; how it was run: as §2
[10] = system: Rattus norvegicus; assay: Anticonvulsant activity in Sprague-Dawley rat assessed as protection against maximal electroshock-induced seizures at 30 mg/kg po after 2 hrs; type: functional; how it was run: as §2
[11] = system: Rattus norvegicus; assay: Anticonvulsant activity in Sprague-Dawley rat assessed as protection against maximal electroshock-induced seizures at 30 mg/kg po after 4 hrs; type: functional; how it was run: as §2
[12] = system: Rattus norvegicus; assay: Anticonvulsant activity in po dosed Sprague-Dawley rat assessed as time required to peak protection against seizures; type: functional
[13] = system: Rattus norvegicus; assay: Anticonvulsant activity in po dosed Sprague-Dawley rat assessed as protection against maximal electroshock-induced seizures; type: functional
How it was run: (§3)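 Male Sprague–Dawley rats dosed orally (0.5% methylcellulose/water suspension), groups of eight, tested at the previously estimated time of peak effect. Doses varied until at least three points lay in the 10–90% range of protection (MES, scPTZ) or minimal rotarod neurotoxicity. ED50/TD50 with 95% confidence intervals came from regression; PI = TD50/ED50.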

[14] = system: Rattus norvegicus; assay: Anticonvulsant activity in po dosed Sprague-Dawley rat assessed as protection against subcutaneous pentylenetetrazole-induced seizures; type: functional; how it was run: as §3
[15] = Neurotoxicity in po dosed Sprague-Dawley rat by rotarod test; type: toxicity, organism-based; settings: in vivo; how it was run: as §3
[16] = species on record: Rattus norvegicus; assay: Protection index, ratio of TD50 for Sprague-Dawley rat by rotarod test to ED50 for Sprague-Dawley rat by maximal electroshock test; type: functional; how it was run: as §3
[17] = Displacement of [3H]batrachotoxin from neurotoxin site 2 of voltage-gated sodium channel in rat forebrain tissue; settings: for pIC50: read-out: IC50
[18] = system: Mus musculus; assay: Anticonvulsant activity in CF1 albino mouse assessed as protection against subcutaneous pentylenetetrazole-induced seizures at 300 mg/kg, ip after 0.5 hrs; type: functional, organism-based; parameters: dose 300 mg/kg; how it was run: as §1
[19] = system: Mus musculus; assay: Anticonvulsant activity in CF1 albino mouse assessed as protection against subcutaneous pentylenetetrazole-induced seizures at 300 mg/kg, ip after 4 hrs; type: functional, organism-based; parameters: dose 300 mg/kg; how it was run: as §1
[20] = system: Mus musculus; assay: Neurotoxicity in ip dosed CF1 albino mouse assessed as dose required to cause toxicity after 4 hrs by rotarod test; type: organism-based; settings: in vivo; how it was run: as §1
[21] = system: Mus musculus; assay: Anticonvulsant activity in CF1 albino mouse assessed as protection against maximal electroshock-induced seizures at 300 mg/kg, ip after 0.5 hrs; type: functional, organism-based; parameters: dose 300 mg/kg; how it was run: as §1
[22] = system: Mus musculus; assay: Anticonvulsant activity in CF1 albino mouse assessed as protection against maximal electroshock-induced seizures at 300 mg/kg, ip after 4 hrs; type: functional, organism-based; parameters: dose 300 mg/kg; how it was run: as §1

SMILES	Activity [1] [mg/kg]	Activity [2] [mg/kg]	Activity [3] [mg/kg]	Activity [7]	Activity [8] [%]	Activity [9] [%]	Activity [10] [%]	Activity [11] [%]	Time [12] [h]	ED50 [13] [mg/kg]	TD50 [15] [mg/kg]	PI [16]	Activity [18]	Activity [19]	Activity [20] [mg/kg]	Activity [21]	Activity [22]	further results
O=C1NC2(CCc3ccccc3C2)C(=O)N1CN1CCOCC1 (stereo not drawn)	100	30	30	inactive	25	50	75	100	6	10.7	400	>37.55	–	–	–	–	–	Activity [4]: 100 mg/kg; Activity [5]: 100 mg/kg; Activity [6]: Non-toxic; ED50 [14]: > 250 mg/kg; IC50 [17]: Not Active
O=C1NC2(CCc3ccccc3C2)C(=O)N1CN1CCN(c2cccc(C(F)(F)F)c2)CC1 (stereo not drawn)	100	300	30	–	–	–	–	–	–	–	–	–	inactive	inactive	30	–	–	–
O=C1CC2(CCc3ccccc3C2)C(=O)N1CN1CCN(c2ccccc2)CC1 (stereo not drawn)	100	–	–	–	–	–	–	–	–	–	–	–	inactive	inactive	300	inactive	inactive	–
O=C1CC2(CCc3ccccc3C2)C(=O)N1CN1CCN(c2ccccc2F)CC1 (stereo not drawn)	300	–	–	–	–	–	–	–	–	–	–	–	inactive	inactive	–	inactive	inactive	Activity [6]: Non-toxic
O=C1CC2(CCc3ccccc3C2)C(=O)N1CCN1CCN(c2cccc(Cl)c2)CC1 (stereo not drawn)	–	–	–	–	–	–	–	–	–	23	–	2.6	–	–	–	–	–	–
O=C1NC2(CCc3ccccc3C2)C(=O)N1CN1CCN(c2ccccc2)CC1 (stereo not drawn)	300	–	30	25%	50	50	100	100	6	1.88	> 500	>256.78	inactive	inactive	300	inactive	–	pIC50 [17]: 5.03
O=C1NC2(CCc3ccccc3C2)C(=O)N1CN1CCN(c2cccc(Cl)c2)CC1 (stereo not drawn)	30	–	100	–	–	–	–	–	–	–	–	–	inactive	inactive	30	inactive	–	–
O=C1NC2(CCc3ccccc3C2)C(=O)N1CN1CCN(c2ccc(F)cc2)CC1 (stereo not drawn)	30	–	–	–	–	–	–	–	–	–	–	–	inactive	inactive	30	inactive	inactive	–
O=C1CC2(CCc3ccccc3C2)C(=O)N1CCN1CCN(c2cccc(C(F)(F)F)c2)CC1 (stereo not drawn)	–	–	–	–	–	–	–	–	–	205	–	1.95	–	–	–	–	–	–
O=C1NC(=O)C(c2ccccc2)(c2ccccc2)N1 [PHENYTOIN]	100	30	30	25%	100	75	75	75	1	–	> 100	>3.6	inactive	inactive	100	–	–	ED50 [14]: > 500 mg/kg; pIC50 [17]: 4.40
